Measured values as given in publication PMC4184705 (Pharmacology Research & Perspectives, 2014).

Experiments:
[1] = 2 mg oral midazolam dose; sample collection at 0.25 h; ref Winter et al. [2013]; cited from earlier work
[2] = Plasma midazolam pharmacokinetics after 2 mg oral doses on day 1 and day 16; conditions: for AUC(0-t) / AUC(0-inf) / Cmax / half-life: human, plasma; for AUC(0-inf): AUCinf; for half-life: t1/2, Group B (midazolam alone)
[3] = Safety: adverse event reports and clinical laboratory assessments; type: in vivo, human
How it was run: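 Open-label parallel-group study in postmenopausal women with osteoporosis, randomised 2:1. […] Group B received midazolam only. Adverse events recorded at any time through day 47 follow-up. Clinical laboratory tests at screening (21 days pre-treatment) and day 17. All treated subjects analysed.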

CYP3A4 [4] = conditions: healthy volunteers; ref Gupta et al. [2012]; cited from earlier work
RANKL = experiment: Serum C-telopeptide; type: in vivo, human; conditions: Group A; denosumab 60 mg SC on day 2
CYP3A4 [5] = type: in vivo, human; conditions: single 60 mg SC dose of denosumab; postmenopausal women with osteoporosis
[6] = Serum denosumab concentration by validated ELISA; type: in vivo, human; conditions: day 16 (14 days after a 60 mg SC dose); Group A
[7] = 60 mg SC dose; ref Bekker et al. [2004]; cited from earlier work
[8] = Group A (midazolam + denosumab), N = 17
[9] = Group B (midazolam alone), period effect, n = 8
[10] = po, 2 mg, Group B (midazolam alone), day 1, 2 mg oral, mean (SD), N = 8
[11] = po, 2 mg, Group B (midazolam alone), day 16, 2 mg oral, mean (SD), N = 8

Cc1ncc2n1-c1ccc(Cl)cc1C(c1ccccc1F)=NC2 [midazolam]
mean Cmax [1]: 11.9 ng/mL
AUC0–inf, ratio of day 16/day 1, LS mean [2, 8]: 1.02
AUC0–t, ratio of day 16/day 1, LS mean [2, 8]: 1.02
Cmax, ratio of day 16/day 1, LS mean [2, 8]: 1.04
AUCinf ([2]; Group A, day 1, midazolam 2 mg oral, mean (SD), N = 17): 35.6 (16.4) ng·h/mL
Tmax ([2]; Group B (midazolam alone), day 16, 2 mg oral, median (range), N = 8): 0.5 (0.5–1.0) hr
AUC0–inf, point estimate for the ratio of the least square means (day 16/day 1) [2, 9]: 0.98
AUC0–t, point estimate for the ratio of the least square means (day 16/day 1) [2, 9]: 0.98
Cmax, point estimate for the ratio of the least square means (day 16/day 1) ([2]; Group B (midazolam alone), period effect, n = 8, 90% CI 0.82 to 1.33): 1.05
AUC(0-t) ([2]; oral): 31 ng·h/mL
AUC(0-t) ([2]; po, 2 mg): 30.4 ng·h/mL
AUC(0-inf) [2, 10]: 31 ng·h/mL
AUC(0-inf) [2, 11]: 29.3 ng·h/mL
Cmax [2, 10]: 11.3 ng/mL
Cmax [2, 11]: 10.9 ng/mL
half-life ([2]; po, 2 mg, day 1, 2 mg oral, mean (SD), N = 8): 6.2 h
half-life ([2]; po, 2 mg, day 16, 2 mg oral, mean (SD), N = 8): 6.22 h
somnolence incidence ([3]; Group A, day 1 (prior to administration of denosumab), 7 of 19 subjects): 37%
somnolence incidence ([3]; Group B, day 1, 2 of 8 subjects): 25%
somnolence incidence ([3]; day 16 (after the second midazolam dose)): no subjects
somnolence incidence ([3]; days 2 to 15): no subjects
changes in clinical laboratory values from baseline ([3]; screening to day 17): unremarkable
deaths, withdrawal due to adverse events, serious adverse events ([3]; whole study): No deaths, withdrawal due to adverse events, or serious adverse events

C[C@@H]1CCN(C(=O)CC#N)C[C@@H]1N(C)c1ncnc2[nH]ccc12 [tofacitinib]
effects on CYP3A4 activity (midazolam pharmacokinetics) (CYP3A4 [4]): lack of effects

denosumab: fully human monoclonal immunoglobulin G2 (IgG2) that binds to and neutralizes RANKL activity
sCTX concentrations on day 16 lower than those on day 2, on average (RANKL): ~81%
effect on CYP3A4 activity (based on midazolam pharmacokinetics) (CYP3A4 [5]): no effect
serum denosumab concentration, mean (SD) [6]: 5790 (1800) ng/mL
time by which maximal pharmacodynamic effects are observed [7]: ≤ 1 week
